ChEMBL document CHEMBL1158122, “Anti-inflammatory, anti-tumor-promoting, and cytotoxic activities of constituents of marigold (Calendula officinalis) flowers” (J Nat Prod, 2006)

Legend:
[1] = Cytotoxicity against human Hs 578T cells after 48 hrs by SRB assay; assay type: functional
EKVX = experiment: Cytotoxicity against human EKVX cells after 48 hrs by SRB assay; assay type: functional
[2] = Cytotoxicity against human Raji cells assessed as cell viability at 1000 molar ratio; assay type: cell-based; conditions: read-out: Activity
Summary of the method: (§1)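 Raji cells were treated with 32 pmol TPA to induce EBV early antigen activation. The test agent was added at 10, 100, 500 or 1000 mol ratio relative to TPA, and Raji cell viability was measured alongside EA activation.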

HOP-62 = experiment: Cytotoxicity against human HOP-62 cells after 48 hrs by SRB assay; assay type: functional; conditions: HOP-62, 48 h
Malme-3M = experiment: Cytotoxicity against human MALME-3M cells after 48 hrs by SRB assay; assay type: functional
SN12C = experiment: Cytotoxicity against human SN12C cells after 48 hrs by SRB assay; assay type: functional
UO-31 = experiment: Cytotoxicity against human UO-31 cells after 48 hrs by SRB assay; assay type: functional; conditions: UO-31, 48 h
Summary of the method: (§2)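 Tested in the NCI panel of 60 human tumour cell lines covering lung, colon, melanoma, renal, ovarian, breast and leukaemia. At least five concentrations were run in 10-fold dilutions starting from 10^-4 M. Exposure was continuous for 48 h. Growth or viability was estimated by sulforhodamine B protein staining, and GI50 values were reported.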

[3] = Cytotoxicity against human Raji cells assessed as cell viability at 100 molar ratio; assay type: cell-based; conditions: read-out: Activity; summary of the method: as §1
SF-268 = experiment: Cytotoxicity against human SF-268 cells after 48 hrs by SRB assay; assay type: functional; conditions: SF-268, 48 h
BT-549 = experiment: Cytotoxicity against human BT-549 cells after 48 hrs by SRB assay; assay type: functional; conditions: BT-549, 48 h
NCI-H23 = experiment: Cytotoxicity against human NCI-H23 cells after 48 hrs by SRB assay; assay type: functional; conditions: NCI-H23, 48 h
[4] = Cytotoxicity against human Raji cells assessed as cell viability at 500 molar ratio; assay type: cell-based; conditions: read-out: Activity; summary of the method: as §1
U-251 = experiment: Cytotoxicity against human U251 cells after 48 hrs by SRB assay; assay type: functional; conditions: U-251, 48 h; summary of the method: as §2
[5] = Cytotoxicity against human Raji cells assessed as cell viability at 10 molar ratio; assay type: cell-based; conditions: read-out: Activity; summary of the method: as §1
T47D = experiment: Cytotoxicity against human T47D cells after 48 hrs by SRB assay; assay type: functional; summary of the method: as §2
CAKI-1 = experiment: Cytotoxicity against human Caki-1 cells after 48 hrs by SRB assay; assay type: functional; conditions: CAKI-1, 48 h
SNB-19 = experiment: Cytotoxicity against human SNB-19 cells after 48 hrs by SRB assay; assay type: functional; conditions: SNB-19, 48 h
OVCAR-3 = experiment: Cytotoxicity against human OVCAR-3 cells after 48 hrs by SRB assay; assay type: functional; conditions: OVCAR-3, 48 h
NCI-H460 = experiment: Cytotoxicity against human NCI-H460 cells after 48 hrs by SRB assay; assay type: functional; conditions: NCI-H460, 48 h
TK-10 = experiment: Cytotoxicity against human TK-10 cells after 48 hrs by SRB assay; assay type: functional; conditions: TK-10, 48 h; summary of the method: as §2
PC-3 = experiment: Cytotoxicity against human PC-3 cells after 48 hrs by SRB assay; assay type: functional; conditions: PC-3, 48 h
SK-MEL-2 = experiment: Cytotoxicity against human SK-MEL-2 cells after 48 hrs by SRB assay; assay type: functional; conditions: SK-MEL-2, 48 h
NCI-H226 = experiment: Cytotoxicity against human NCI-H226 cells after 48 hrs by SRB assay; assay type: functional; conditions: NCI-H226, 48 h
A549 = experiment: Cytotoxicity against human A549 cells after 48 hrs by SRB assay; assay type: functional; conditions: A549, 48 h
OVCAR-5 = experiment: Cytotoxicity against human OVCAR5 cells after 48 hrs by SRB assay; assay type: functional; conditions: OVCAR-5, 48 h
K562 = experiment: Cytotoxicity against human K-562 cells after 48 hrs by SRB assay; assay type: functional; conditions: K562, 48 h
Raji [6] = experiment: Inhibition of TPA-induced EBV-early antigen activation in human Raji cells at 500 molar ratio relative to TPA; assay type: cell-based; parameters: scale not given: the % may be the effect or the level left; conditions: human gammaherpesvirus 4
IGROV-1 = experiment: Cytotoxicity against human IGROV1 cells after 48 hrs by SRB assay; assay type: functional; conditions: IGROV-1, 48 h
RXF 393 = experiment: Cytotoxicity against human […] cells after 48 hrs by SRB assay; assay type: functional; conditions: RXF 393, 48 h
786-0 = experiment: Cytotoxicity against human 786-0 cells after 48 hrs by SRB assay; assay type: functional; conditions: 786-0, 48 h
Raji [7] = experiment: Inhibition of TPA-induced EBV-early antigen activation in human Raji cells at 100 molar ratio relative to TPA; assay type: cell-based; parameters: scale not given: the % may be the effect or the level left; conditions: human gammaherpesvirus 4
[8] = Inhibition of TPA-induced EBV-early antigen activation in human Raji cells relative to TPA; assay type: cell-based, human gammaherpesvirus 4
SK-MEL-5 = experiment: Cytotoxicity against human SK-MEL-5 cells after 48 hrs by SRB assay; assay type: functional; conditions: SK-MEL-5, 48 h
MOLT-4 = experiment: Cytotoxicity against human MOLT-4 cells after 48 hrs by SRB assay; assay type: functional; conditions: MOLT-4, 48 h
KM12 = experiment: Cytotoxicity against human KM12 cells after 48 hrs by SRB assay; assay type: functional; conditions: KM12, 48 h
NCI/ADR-RES = experiment: Cytotoxicity against human NCI/ADR-RES cells after 48 hrs by SRB assay; assay type: functional
MDA-MB-231 = experiment: Cytotoxicity against human MDA-MB-231 cells after 48 hrs by SRB assay; assay type: functional; conditions: MDA-MB-231, 48 h
[9] = Cytotoxicity against human SK MEL28 cells after 48 hrs by SRB assay; assay type: functional; conditions: SK-MEL-28, 48 h
MCF7 = experiment: Cytotoxicity against human MCF7 cells after 48 hrs by SRB assay; assay type: functional; conditions: MCF7, 48 h
HL-60 = experiment: Cytotoxicity against human HL-60 cells after 48 hrs by SRB assay; assay type: functional; conditions: HL-60, 48 h
[10] = Cytotoxicity against human HCT 116 cells after 48 hrs by SRB assay; assay type: functional; conditions: HCT-116, 48 h
SW-620 = experiment: Cytotoxicity against human SW620 cells after 48 hrs by SRB assay; assay type: functional; conditions: SW-620, 48 h
OVCAR-8 = experiment: Cytotoxicity against human OVCAR8 cells after 48 hrs by SRB assay; assay type: functional; conditions: OVCAR-8, 48 h
NCI-H322M = experiment: Cytotoxicity against human NCI-H322M cells after 48 hrs by SRB assay; assay type: functional
NCI-H522 = experiment: Cytotoxicity against human NCI-H522 cells after 48 hrs by SRB assay; assay type: functional; conditions: NCI-H522, 48 h
HT-29 = experiment: Cytotoxicity against human HT-29 cells after 48 hrs by SRB assay; assay type: functional; conditions: HT-29, 48 h
LOX IMVI = experiment: Cytotoxicity against human LOX IMVI cells after 48 hrs by SRB assay; assay type: functional
Raji [11] = experiment: Inhibition of TPA-induced EBV-early antigen activation in human Raji cells at 1000 molar ratio relative to TPA; assay type: cell-based; parameters: scale not given: the % may be the effect or the level left; conditions: human gammaherpesvirus 4
ACHN = experiment: Cytotoxicity against human ACHN cells after 48 hrs by SRB assay; assay type: functional
HCT-15 = experiment: Cytotoxicity against human HCT-15 cells after 48 hrs by SRB assay; assay type: functional; conditions: HCT-15, 48 h
Raji [12] = experiment: Inhibition of TPA-induced EBV-early antigen activation in human Raji cells at 10 molar ratio relative to TPA; assay type: cell-based; parameters: scale not given: the % may be the effect or the level left; conditions: human gammaherpesvirus 4
HCC 2998 = experiment: Cytotoxicity against human HCC2998 cells after 48 hrs by SRB assay; assay type: functional; conditions: HCC 2998, 48 h
UACC-62 = experiment: Cytotoxicity against human UACC-62 cells after 48 hrs by SRB assay; assay type: functional; conditions: UACC-62, 48 h; summary of the method: as §2
UACC-257 = experiment: Cytotoxicity against human UACC-257 cells after 48 hrs by SRB assay; assay type: functional; conditions: UACC-257, 48 h; summary of the method: as §2
CCRF-CEM = experiment: Cytotoxicity against human CCRF-CEM cells after 48 hrs by SRB assay; assay type: functional
COLO 205 = experiment: Cytotoxicity against human COLO205 cells after 48 hrs by SRB assay; assay type: functional; conditions: COLO 205, 48 h
MDA-MB-435 = experiment: Cytotoxicity against human MDA-MB-435 cells after 48 hrs by SRB assay; assay type: functional; conditions: MDA-MB-435, 48 h

SMILES: COC(=O)[C@H]1O[C@@H](O[C@H]2CC[C@]3(C)[C@H]4CC=C5[C@@H]6CC(C)(C)CC[C@]6(C(=O)O)CC[C@@]5(C)[C@]4(C)CC[C@H]3C2(C)C)[C@H](O)[C@@H](O[C@@H]2O[C@H](CO)[C@H](O)[C@H](O)[C@H]2O)[C@@H]1O
- GI50 [1]: 8.77 µM
- GI50 (EKVX): 6.59 µM
- viability at 1000 molar ratio [2]: 70%
- GI50 (HOP-62): 6.21 µM
- GI50 (Malme-3M): 6.22 µM
- GI50 (SN12C): 6.34 µM
- GI50 (UO-31): 33.3 µM
- viability at 100 molar ratio [3]: > 80%
- GI50 (SF-268): 7.56 µM
- GI50 (BT-549): 6.93 µM
- GI50 (NCI-H23): 6.46 µM
- viability at 500 molar ratio [4]: > 80%
- GI50 (U-251): 6.08 µM
- viability at 10 molar ratio [5]: > 80%
- GI50 (T47D): 8.16 µM
- GI50 (CAKI-1): 12.2 µM
- GI50 (SNB-19): 6.82 µM
- GI50 (OVCAR-3): 13.9 µM
- GI50 (NCI-H460): 11.5 µM
- GI50 (TK-10): 7.22 µM
- GI50 (PC-3): 6.43 µM
- GI50 (SK-MEL-2): 11.9 µM
- GI50 (NCI-H226): 6.18 µM
- GI50 (A549): 7.22 µM
- GI50 (OVCAR-5): 7.31 µM
- GI50 (K562): 8.17 µM
- Activity (Raji [6]): 47.2%
- GI50 (IGROV-1): 20.1 µM
- GI50 (RXF 393): 11.3 µM
- GI50 (786-0): 6.36 µM
- Activity (Raji [7]): 71.2%
- IC50 [8]: 479 molar ratio
- GI50 (SK-MEL-5): 6.14 µM
- GI50 (MOLT-4): 2.17 µM
- GI50 (KM12): 8.83 µM
- GI50 (NCI/ADR-RES): 7.24 µM
- GI50 (MDA-MB-231): 7.28 µM
- GI50 [9]: 10.2 µM
- GI50 (MCF7): 9.93 µM
- GI50 (HL-60): 6.92 µM
- GI50 [10]: 6.39 µM
- GI50 (SW-620): 7.28 µM
- GI50 (OVCAR-8): 9.96 µM
- GI50 (NCI-H322M): 7.59 µM
- GI50 (NCI-H522): 10.5 µM
- GI50 (HT-29): 12.4 µM
- GI50 (LOX IMVI): 6.27 µM
- Activity (Raji [11]): 10%
- GI50 (ACHN): 5.99 µM
- GI50 (HCT-15): 6.57 µM
- Activity (Raji [12]): 100%
- GI50 (HCC 2998): 7.14 µM
- GI50 (UACC-62): 6.23 µM
- GI50 (UACC-257): 6.89 µM
- GI50 (CCRF-CEM): 5.79 µM
- GI50 (COLO 205): 8.64 µM
- GI50 (MDA-MB-435): 13.3 µM
